Experimental data gathered from unrelated publications.
ABL1 M351T: Tyrosine-protein kinase ABL1 (ABL1, Homo sapiens, UniProt P00519, M351T)
ABL1: Tyrosine-protein kinase ABL1 (ABL1, Homo sapiens, UniProt P00519)
ABL1 Y253F: Tyrosine-protein kinase ABL1 (ABL1, Homo sapiens, UniProt P00519, Y253F)
ABL1 Q252H phosphorylated: Tyrosine-protein kinase ABL1, phosphorylated (ABL1, Homo sapiens, UniProt P00519, Q252H)

| Compound | target | read-out | action | technique | tested at | quantity | value |
| --- | --- | --- | --- | --- | --- | --- | --- |
| COc1ccc2[nH]c3c4[nH]c5ccc(OC)cc5c4c4c(c3c2c1)C(=O)NC4=O | ABL1 M351T | binding | – | – | 1 µM | remaining binding | 68% |
| Cc1nc(Nc2ncc(C(=O)Nc3c(C)cccc3Cl)s2)cc(N2CC[C@H](N)C2)n1 | ABL1 | enzyme activity | inhibitor | – | 1 nM | inhibition | 92% |
| CN1CCN(C(=O)c2ccc(NC(=O)Nc3ccc(N(C)c4ccnc(Nc5ccc(CS(C)(=O)=O)cc5)n4)cc3)cc2)CC1 | ABL1 Y253F | binding | – | – | 1 µM | remaining binding | 20% |
| [2H]c1cc(C)c(NC(=O)c2cnc(Nc3cc(N4CC[C@@H](N)C4)nc(C)n3)s2)c(Cl)c1 | ABL1 | enzyme activity | inhibitor | – | 1 nM | inhibition | 86% |
| C[C@H]1CC[C@H](n2c3cnccc3c3cnc(Nc4ccc5c(n4)CCN(C(=O)CO)C5)nc32)CC1 | ABL1 Y253F | cell-free assay | – | – | 1 µM | remaining signal | 100% |
| C=CC(=O)N1CCC([C@@H]2CCNc3c(C(N)=O)c(-c4ccc(Oc5ccccc5)cc4)nn32)CC1 | ABL1 Q252H phosphorylated | enzyme activity | inhibitor | – | 1 µM | inhibition | 32% |
| C#Cc1cc(-c2cc(Nc3nc(N[C@@H](C)c4ccc(F)cn4)ncc3Cl)n[nH]2)ccc1C=O | Tyrosine-protein kinase ABL1 (ABL1, Homo sapiens, UniProt P00519, H396P) | enzyme activity | inhibitor | – | 0.2 µM | inhibition | 16.6% |
| C1=C/COCc2cc(ccc2OCCN2CCCC2)Nc2nccc(n2)-c2cccc(c2)COC/1 | Tyrosine-protein kinase ABL1 (ABL1, Homo sapiens, UniProt P00519, Q252H) | binding | – | – | 0.1 µM | remaining binding | 15% |
| CC#CC(=O)N1CCC[C@H]1c1nc(-c2ccc(C(=O)Nc3ccccn3)cc2)c2c(N)nccn12 | ABL1 Q252H phosphorylated | enzyme activity | inhibitor | – | 1 µM | inhibition | 39% |
| COc1ccc2oc(-c3ccc4nc(N)oc4c3)c/c(=N\c3ccccc3NC(=O)CCN)c2c1 | ABL1 M351T | cell-free assay | – | – | 1 µM | remaining signal | 100% |
| Cc1nc(Nc2ncc(C(=O)Nc3c(C)cccc3Cl)s2)cc(N2CC[C@H](O)C2)n1 | ABL1 | enzyme activity | inhibitor | – | 1 nM | inhibition | 86% |
| N#Cc1ccc(NC(=O)Nc2ccccc2)cc1 | Tyrosine-protein kinase ABL1, non-phosphorylated (ABL1, Homo sapiens, UniProt P00519) | cell-free assay | – | competition with immobilised ligand | 25 µM | remaining binding | 83% |
| [2H]c1cc(C)c(NC(=O)c2cnc(Nc3cc(N4CC[C@@H](O)C4)nc(C)n3)s2)c(Cl)c1 | ABL1 | enzyme activity | inhibitor | – | 1 nM | inhibition | 87% |
| CO[C@@H]1[C@H](N(C)C(=O)c2ccccc2)C[C@H]2O[C@]1(C)n1c3ccccc3c3c4c(c5c6ccccc6n2c5c31)C(=O)NC4 | Tyrosine-protein kinase ABL1, phosphorylated (ABL1, Homo sapiens, UniProt P00519) | enzyme activity | inhibitor | – | 1 µM | inhibition | 31% |
| [2H]c1cc(C)c(NC(=O)c2cnc(Nc3cc(N4CCCCC4)nc(C)n3)s2)c(Cl)c1 | ABL1 | enzyme activity | inhibitor | – | 10 nM | inhibition | > 90% |
| CCCCC(=O)Nc1ccc(-c2ccc3ncn(CCC)c(=O)c3c2)cn1 | ABL1 Q252H phosphorylated | binding | – | competition with immobilised ligand | 0.5 µM | remaining binding | 99% |
| Cc1ccc(NC(=O)c2ccnc(C(F)(F)F)c2)cc1-c1cc(OCCO)nc(N2CCOCC2)c1 | Tyrosine-protein kinase ABL1 (ABL1, Homo sapiens, UniProt P00519, F317I) | binding | – | – | 1 µM | remaining binding | 85% |
